Data on twelve compounds can be found in ChEMBL document CHEMBL1134558, “Discovery of estrogen sulfotransferase inhibitors from a purine library screen” (J Med Chem, 2001).

Molecules are shown by their SMILES.

For orientation: IC50 means the concentration at which inhibition is half-maximal. The low end stands for greater potency in that assay, the high end for weaker potency in that assay.

In the assay the target is T1, Sulfotransferase 1E1 (Mus musculus, UniProt P49891).
T1 sequence (P49891 whole entry): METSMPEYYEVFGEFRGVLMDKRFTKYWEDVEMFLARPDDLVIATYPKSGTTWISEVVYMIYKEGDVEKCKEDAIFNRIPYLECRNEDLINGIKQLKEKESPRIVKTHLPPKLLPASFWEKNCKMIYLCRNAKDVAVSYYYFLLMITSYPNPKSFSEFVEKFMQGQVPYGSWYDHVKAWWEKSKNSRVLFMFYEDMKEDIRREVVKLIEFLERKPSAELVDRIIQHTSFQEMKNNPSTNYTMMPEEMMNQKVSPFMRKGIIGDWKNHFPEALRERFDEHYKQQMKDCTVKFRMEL
Put plainly: Inhibition of estrogen sulfotransferase (EST) in TLC radiolabel transfer assay. The gist of the method:
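Murine EST expressed and purified as an N-terminal GST fusion. Transfer of ³⁵S-sulfate from ³⁵S-PAPS to estrone acceptor; extent of reaction measured by TLC separation and phosphorimaging. IC50 values taken from this radiolabel transfer assay. In the screen each compound was tested at 100 μM, with >70% inhibition scored as a hit.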
`Cn1cnc2c(N(CCO)CCNCCO)nc(NCC(N)=O)nc21`: the IC50 is 100 µM.

With `COc1ccc(CNc2nc(N3CCCCCC3)nc3c2ncn3C(C)C)cc1`, the IC50 is 0.5 µM.

In turn, `COc1ccc(CNc2nc(N3CCN(C)CC3)nc3c2ncn3C(C)C)cc1` had an IC50 of 80 µM.

On to `Cn1cnc2c(NCc3ccccc3N)nc(NCC(N)=O)nc21`, for which the IC50 came out at 30 µM. Against the preceding compound, the IC50 is about 2.7-fold lower.

Regarding `CC(O)CNc1nc(NCC(N)=O)nc2c1ncn2C` (configuration not stated), the IC50 was 60 µM.

For `COc1ccc(CNc2nc(N[C@H](CO)CC(C)C)nc3c2ncn3C(C)C)cc1`, half-maximal inhibition (IC50) was put at 60 µM.

Take `Cn1cnc2c(NCc3ccc(Cl)cc3)nc(NCC(N)=O)nc21`: half-maximal inhibition (IC50) required 35 µM. This IC50 lies about 1.7-fold lower than the previous one.

On to `O=[N+]([O-])c1ccc(CNc2nc(NCC3CCCCC3)c3ncn(CCO)c3n2)cc1`, for which the IC50 is over 200 µM.

Compound `CC(C)n1cnc2c(NCc3ccc(N)cc3)nc(NCCCCC(=O)C3CSC(=O)N3)nc21` (configuration not stated) had an IC50 of 72 µM.

On to `COc1ccc(CNc2nc(NCc3ccccc3)nc3c2ncn3CCO)cc1`, for which the IC50 came out at 30 µM.

For the compound `Cn1cnc2c(N(CCO)CCO)nc(NCC(N)=O)nc21`, the 50% inhibitory concentration (IC50) is over 200 µM.

On to `Cn1cnc2c(NCc3cc(Cl)cc(Cl)c3)nc(NCC(N)=O)nc21`, for which 60 µM corresponded to half-maximal inhibition (IC50).
